How the values were obtained:
[1] = Neuroprotective activity against H2O2-induced cell damage in human HBMEC2 cells assessed as increase in cell viability preincubated for 24 hrs followed by H2O2 addition and measured after 4 hrs by MTT assay; format: functional, cell-based; settings: HBMEC-2
How it was run: (§1)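 Cells at 3.5×10^4 cells/mL in 96-well plates were grown 24 h (37 °C, 5% CO2). Test agent was added at five concentrations for 24 h, then H2O2 (4.8 mM stock) to model and drug wells. After PBS washes, MTT (5 mg/mL) was added for 4 h, formazan was dissolved in DMSO and OD was read at 550 nm. Proliferation rate = (drug − injury OD)/(control − injury OD). EC50 came from a formula using maximum concentration and summed, maximal and minimal rates.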

[2] = system: SH-SY5Y; assay: Neuroprotective activity against H2O2-induced cell damage in human SH-SY5Y cells assessed as increase in cell viability preincubated for 24 hrs followed by H2O2 addition and measured after 4 hrs by MTT assay; format: functional, cell-based; how it was run: as §1

Row | SMILES | EC50 [1] [µM] | EC50 [2] [µM]
1 | COc1cccc(/C=C/C(=O)NCc2ccc(OCc3nc(C)c(C)nc3C)c(OC)c2)c1 | 9.87 | 4.32
2 | COc1cc(CNC(=O)/C=C/c2ccccc2OC)ccc1O | 6.48 | 5.98
3 | COc1cc(CNC(=O)/C=C/c2cccc(OC)c2OC)ccc1OCc1nc(C)c(C)nc1C | 6.31 | 7.15
4 | COc1ccc(/C=C/C(=O)NCc2ccc(OCc3nc(C)c(C)nc3C)c(OC)c2)cc1O | 13.5 | 8.56
5 | COc1cc(CNC(=O)/C=C/c2cc(OC)c(OC)c(OC)c2)ccc1OCc1nc(C)c(C)nc1C | 3.55 | 11.5
6 | COc1cc(CNC(=O)/C=C/c2cc(OC)c(OC)c(OC)c2)ccc1O | 2.59 | 5.91
7 | COc1ccc(OC)c(/C=C/C(=O)NCc2ccc(O)c(OC)c2)c1 | 10.5 | 9.5
8 | COc1cc(CNC(=O)/C=C/c2cccc(O)c2)ccc1O | 5.75 | 8.62
9 | COc1cc(CNC(=O)/C=C/c2ccccc2OCc2nc(C)c(C)nc2C)ccc1O | 6.65 | 12
10 | COc1cc(CNC(=O)/C=C/c2cccc(OCc3nc(C)c(C)nc3C)c2)ccc1OCc1nc(C)c(C)nc1C | 12.8 | 8.7
11 | COc1cc(CNC(=O)CCCC/C=C/C(C)C)ccc1O [CAPSAICIN] | 16.4 | 14
12 | COc1cc(CNC(=O)/C=C/c2cccc(O)c2)ccc1OCc1nc(C)c(C)nc1C | 6.17 | 3.68
13 | COc1cc(CNC(=O)/C=C/c2ccc(OC)c(OC)c2OC)ccc1OCc1nc(C)c(C)nc1C | 18.1 | 3.84
14 | COc1cc(CNC(=O)/C=C/c2cccc(OC)c2OC)ccc1O | 13.1 | 5.49
15 | COc1ccc(/C=C/C(=O)NCc2ccc(O)c(OC)c2)cc1 | 10.4 | 11.4
16 | COc1cc(CNC(=O)/C=C/c2ccc(OC)c(OCc3nc(C)c(C)nc3C)c2)ccc1O | 9.3 | 9.25
17 | COc1ccc(/C=C/C(=O)NCc2ccc(OCc3nc(C)c(C)nc3C)c(OC)c2)cc1 | 6.56 | 5.05
18 | COc1cc(CNC(=O)/C=C/c2ccccc2)ccc1OCc1nc(C)c(C)nc1C | 4.99 | 7.31
19 | COc1cc(CNC(=O)/C=C/c2ccc(OC)c(OC)c2)ccc1O | 8.85 | 11
20 | COc1cc(CNC(=O)/C=C/c2ccccc2O)ccc1O | 7.46 | 9.76
21 | COc1cc(CNC(=O)/C=C/c2ccc(O)cc2)ccc1OCc1nc(C)c(C)nc1C | 6.23 | 3.74
22 | COc1cc(CNC(=O)/C=C/c2ccccc2OCc2nc(C)c(C)nc2C)ccc1OCc1nc(C)c(C)nc1C | 15.1 | 6.28

Row | SMILES | EC50 [1] [µM] | EC50 [2] [µM]
23 | COc1cc(OC)c(OC)cc1/C=C/C(=O)NCc1ccc(OCc2nc(C)c(C)nc2C)c(OC)c1 | 12.5 | 3.62
24 | COc1cc(/C=C/C(=O)NCc2ccc(OCc3nc(C)c(C)nc3C)c(OC)c2)cc(OC)c1 | 12.9 | 8.66
25 | COc1cccc(/C=C/C(=O)NCc2ccc(O)c(OC)c2)c1 | 7.11 | 5.24
26 | COc1cc(CNC(=O)/C=C/c2ccc(O)cc2)ccc1O | 8.04 | 6
27 | COc1cc(CNC(=O)/C=C/c2ccc(OC)c(OC)c2OC)ccc1O | 4.82 | 7.45
28 | COc1cc(CNC(=O)/C=C/c2ccc(OCc3nc(C)c(C)nc3C)cc2)ccc1O | 12.5 | 5.37
29 | COc1cc(CNC(=O)/C=C/c2cccc(OCc3nc(C)c(C)nc3C)c2)ccc1O | 10.6 | 8.09
30 | COc1cc(/C=C/C(=O)NCc2ccc(OCc3nc(C)c(C)nc3C)c(OC)c2)ccc1O | 5.81 | 13.4
31 | Cc1nc(C)c(C)nc1C [LIGUSTRAZINE] | 15.2 | 17.6
32 | COc1cc(CNC(=O)/C=C/c2ccccc2)ccc1O | 9.8 | 3.66
33 | COc1cc(CNC(=O)/C=C/c2ccc(OCc3nc(C)c(C)nc3C)c(OC)c2)ccc1O | 11.6 | 10.2
34 | COc1cc(/C=C/C(=O)NCc2ccc(OCc3nc(C)c(C)nc3C)c(OC)c2)ccc1OCc1nc(C)c(C)nc1C | 14.5 | 11.1
35 | COc1ccccc1/C=C/C(=O)NCc1ccc(OCc2nc(C)c(C)nc2C)c(OC)c1 | 12 | 7.15
36 | COc1ccc(/C=C/C(=O)NCc2ccc(O)c(OC)c2)cc1O | 11.8 | 7.85
37 | COc1ccc(/C=C/C(=O)NCc2ccc(OCc3nc(C)c(C)nc3C)c(OC)c2)cc1OC | 15.8 | 4.47
38 | COc1cc(/C=C/C(=O)NCc2ccc(O)c(OC)c2)ccc1O | 6.34 | 9.3
39 | CC1=NN(c2ccccc2)C(=O)C1 [EDARAVONE] | 4.61 | 3.75
40 | COc1cc(CNC(=O)/C=C/c2ccccc2O)ccc1OCc1nc(C)c(C)nc1C | 6.07 | 5.3
41 | COc1cc(CNC(=O)/C=C/c2ccc(OC)c(OCc3nc(C)c(C)nc3C)c2)ccc1OCc1nc(C)c(C)nc1C | 14.6 | 11.6
42 | COc1cc(/C=C/C(=O)NCc2ccc(O)c(OC)c2)cc(OC)c1 | 7.81 | 4.86
43 | COc1cc(CNC(=O)/C=C/c2ccc(OCc3nc(C)c(C)nc3C)cc2)ccc1OCc1nc(C)c(C)nc1C | 21.4 | 7.77
44 | COc1ccc(OC)c(/C=C/C(=O)NCc2ccc(OCc3nc(C)c(C)nc3C)c(OC)c2)c1 | 11.8 | 11
